Reference: ChEMBL document CHEMBL2146434, “Synthesis and biological evaluation of new amino acid and dipeptide derivatives of neocryptolepine as anticancer agents” (J Med Chem, 2012)
pIC50: −log10 of the molar value.

Assays:
LoVo = test: Cytotoxicity against human LoVo cells after 72 hrs by SRB assay; format: functional, cell-based
How it was run: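 IC50 is the compound concentration giving 50% inhibition of cell proliferation. It was determined on normal mouse BALB/3T3 fibroblasts and on human A549, MCF-7 and LoVo cancer lines, with doxorubicin hydrochloride and DiMIQ as reference compounds.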

[1] = Octanol-water partition coefficient, log P of the compound at pH 2.2; format: physicochemical
[2] = Octanol-water partition coefficient, log P of the compound at pH 5; format: physicochemical
[3] = tested on: Lewis lung carcinoma cell line; test: Antineoplastic activity against mouse LLC cells xenografted in C57BL/6 mouse assessed as tumor growth inhibition at 100 mg/kg/day measured on day 17; conditions: 408 h, read-out: TGI
[4] = tested on: Lewis lung carcinoma cell line; test: Antineoplastic activity against mouse LLC cells xenografted in C57BL/6 mouse assessed as tumor growth inhibition at 100 mg/kg/day measured on day 11; conditions: 264 h, read-out: TGI
[5] = tested on: Lewis lung carcinoma cell line; test: Antineoplastic activity against mouse LLC cells xenografted in C57BL/6 mouse assessed as tumor growth inhibition at 100 mg/kg/day measured on day 14; conditions: 336 h, read-out: TGI
[6] = tested on: Lewis lung carcinoma cell line; test: Antineoplastic activity against mouse LLC cells xenografted in C57BL/6 mouse assessed as tumor growth inhibition at 100 mg/kg/day measured on day 16; conditions: 384 h, read-out: TGI
[7] = tested on: Lewis lung carcinoma cell line; test: Antineoplastic activity against mouse LLC cells xenografted in C57BL/6 mouse assessed as tumor growth inhibition at 100 mg/kg/day measured on day 18; conditions: 432 h, read-out: TGI
[8] = tested on: Lewis lung carcinoma cell line; test: Antineoplastic activity against mouse LLC cells xenografted in C57BL/6 mouse assessed as tumor growth inhibition at 100 mg/kg/day measured on day 21; conditions: 504 h, read-out: TGI
[9] = tested on: Lewis lung carcinoma cell line; test: Antineoplastic activity against mouse LLC cells xenografted in C57BL/6 mouse assessed as tumor growth inhibition at 100 mg/kg/day measured on day 23; conditions: 552 h, read-out: TGI
[10] = tested on: Lewis lung carcinoma cell line; test: Antineoplastic activity against mouse LLC cells xenografted in C57BL/6 mouse assessed as tumor growth inhibition at 100 mg/kg/day measured on day 12; conditions: 288 h, read-out: TGI
[11] = tested on: Lewis lung carcinoma cell line; test: Antineoplastic activity against mouse LLC cells xenografted in C57BL/6 mouse assessed as tumor growth inhibition at 100 mg/kg/day measured on day 19; conditions: 456 h, read-out: TGI
[12] = tested on: Lewis lung carcinoma cell line; test: Antineoplastic activity against mouse LLC cells xenografted in C57BL/6 mouse assessed as tumor growth inhibition at 100 mg/kg/day measured on day 24; conditions: 576 h, read-out: TGI

Row | Compound | pIC50 (LoVo) | logP [1] | logP [2] | inhibition in vivo at 100 mg/kg/day [3] [%] | inhibition in vivo at 100 mg/kg/day [4] [%] | inhibition in vivo at 100 mg/kg/day [5] [%] | inhibition in vivo at 100 mg/kg/day [6] [%] | inhibition in vivo at 100 mg/kg/day [7] [%] | inhibition in vivo at 100 mg/kg/day [8] [%] | inhibition in vivo at 100 mg/kg/day [9] [%] | inhibition in vivo at 100 mg/kg/day [10] [%] | inhibition in vivo at 100 mg/kg/day [11] [%] | inhibition in vivo at 100 mg/kg/day [12] [%]
1 | Cc1c2c3ccccc3nc-2n(C)c2ccccc12 | 6.70 | -1 | 2 | – | – | – | – | – | – | – | – | – | –
2 | O=P1(N(CCCl)CCCl)NCCCO1 (stereo not drawn) [CYCLOPHOSPHAMIDE ANHYDROUS] | – | – | – | 37 | 49.8 | 36.8 | 31.9 | 12.5 | 21.3 | 30.4 | 24.1 | 40 | 0
